pKi: −log10 of the molar value. One block for each molecule: values may come before it. Where a SMILES comes first, the peptide text is derived from it. [ ]: non-standard residue; d: D form. Phe(4-NH2) = Nc1ccc(C[C@H](N)C(=O)O)cc1
Key:
[1] = target: T1, Angiotensin II receptor (AT-1) type-1 (Rattus norvegicus, UniProt P29089+P25095); assay: Displacement of [125I]-Ang II from angiotensin II receptor type 1 in rat liver membranes; type: cell membranes, Membrane
T1 sequence (P29089 whole entry): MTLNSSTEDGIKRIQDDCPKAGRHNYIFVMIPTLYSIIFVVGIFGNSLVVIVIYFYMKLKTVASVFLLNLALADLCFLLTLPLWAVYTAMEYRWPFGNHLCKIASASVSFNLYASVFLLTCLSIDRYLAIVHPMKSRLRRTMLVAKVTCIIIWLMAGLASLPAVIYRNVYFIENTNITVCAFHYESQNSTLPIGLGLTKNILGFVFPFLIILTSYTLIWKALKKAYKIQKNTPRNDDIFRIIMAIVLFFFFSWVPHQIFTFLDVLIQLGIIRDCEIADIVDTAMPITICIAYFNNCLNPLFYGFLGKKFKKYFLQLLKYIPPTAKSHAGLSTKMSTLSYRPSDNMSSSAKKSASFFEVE
T1 sequence (P25095 whole entry): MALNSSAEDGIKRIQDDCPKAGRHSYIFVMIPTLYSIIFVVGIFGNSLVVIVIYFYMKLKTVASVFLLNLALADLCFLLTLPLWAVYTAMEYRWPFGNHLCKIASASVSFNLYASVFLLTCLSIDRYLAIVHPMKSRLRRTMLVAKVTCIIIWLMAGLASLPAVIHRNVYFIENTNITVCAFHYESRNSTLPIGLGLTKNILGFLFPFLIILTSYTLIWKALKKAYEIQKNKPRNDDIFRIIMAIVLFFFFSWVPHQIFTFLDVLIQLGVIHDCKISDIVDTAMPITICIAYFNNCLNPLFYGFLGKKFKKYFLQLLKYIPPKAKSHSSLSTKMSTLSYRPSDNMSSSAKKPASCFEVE

NG108-15 = assay: Effect on neurite outgrowth in NG108-15 cells after treatment for 3 days (control 2.26%)
[2] = target: T2, Type-2 angiotensin II receptor (Homo sapiens) (UniProt P50052); assay: Effect on [3H]thymidine incorporation into PC12 cells expressing AT2 receptors at 1.0 uM; conditions: PC-12
T2 sequence (whole entry): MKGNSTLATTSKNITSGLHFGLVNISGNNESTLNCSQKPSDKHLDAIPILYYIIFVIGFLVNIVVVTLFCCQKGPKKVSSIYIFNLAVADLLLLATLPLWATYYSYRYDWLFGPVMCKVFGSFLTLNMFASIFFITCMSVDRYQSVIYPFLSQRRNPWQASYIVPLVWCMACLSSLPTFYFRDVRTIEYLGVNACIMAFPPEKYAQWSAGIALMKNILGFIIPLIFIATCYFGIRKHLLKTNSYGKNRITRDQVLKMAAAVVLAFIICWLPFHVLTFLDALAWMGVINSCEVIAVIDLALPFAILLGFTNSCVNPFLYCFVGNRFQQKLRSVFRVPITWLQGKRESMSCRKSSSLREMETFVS

[3] = target: T3, Type-2 angiotensin II receptor (Homo sapiens, UniProt P50052); assay: Displacement of [125I]-Ang II from angiotensin II receptor type 2 in pig uterus myometrium; design: species or system Sus scrofa; conditions: target entry is the homologue from another species
T3 sequence (P50052 whole entry): T2 sequence (whole entry)
In short: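 Porcine uterine myometrial membranes (10 mg tissue equivalent) with 1 µM losartan to block AT1. Tris-HCl pH 7.4 buffer with NaCl, MgCl2, EDTA, 0.2% BSA and peptidase inhibitors. Filtration, γ-counting; nonspecific binding with 1 µM Ang II.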

SMILES: NC(N)=NCCC[C@H](NC(=O)[C@@H](N)CC(=O)O)C(=O)Nc1ccc2c(c1)CN(CC(=O)N[C@@H](Cc1c[nH]cn1)C(=O)N1CCC[C@H]1C(=O)N[C@@H](Cc1ccccc1)C(=O)O)C(=O)[C@H](Cc1ccc(O)cc1)N2
- Ki [1]: > 10 µM

SMILES: CC[C@@H](C)[C@@H](C(=O)N[C@@H](Cc1c[nH]cn1)C(=O)N1CCC[C@H]1C(=O)N[C@@H](Cc1ccccc1)C(=O)O)N1Cc2cccc(NC(=O)[C@H](CCCN=C(N)N)NC(=O)[C@@H](N)CC(=O)O)c2N[C@@H](Cc2ccc(O)cc2)C1=O
- Ki [1]: > 10 µM

SMILES: CC(C)[C@H](NC(=O)[C@H](CCCN=C(N)N)NC(=O)[C@@H](N)CC(=O)O)C(=O)Nc1ccc2c(c1)CN(CC(=O)N[C@@H](Cc1c[nH]cn1)C(=O)N1CCC[C@H]1C(=O)N[C@@H](Cc1ccccc1)C(=O)O)C(=O)[C@H](Cc1ccc(O)cc1)N2
- Ki [1]: > 10 µM
- pKi [3]: 8.52
- Activity (NG108-15): 11.1%
- Activity (Counts/minute) [2]: 45400

SMILES: CC(C)[C@H](NC(=O)[C@H](C)NC(=O)[C@@H](N)CC(=O)O)C(=O)Nc1cccc2c1N[C@@H](Cc1ccc(O)cc1)C(=O)N(CC(=O)N[C@@H](Cc1c[nH]cn1)C(=O)N1CCC[C@H]1C(=O)N[C@@H](Cc1ccccc1)C(=O)O)C2
- Ki [1]: > 10 µM

SMILES: C[C@H](NC(=O)[C@@H](N)CC(=O)O)C(=O)Nc1cccc2c1N[C@@H](Cc1ccc(O)cc1)C(=O)N(CC(=O)N[C@@H](Cc1c[nH]cn1)C(=O)N1CCC[C@H]1C(=O)N[C@@H](Cc1ccccc1)C(=O)O)C2
- Ki [1]: > 10 µM

Now from value to molecule, other results behind:

- Ki [1]: > 10 µM
SMILES: CC(C)[C@H](NC(=O)[C@H](CCCN=C(N)N)NC(=O)[C@@H](N)CC(=O)O)C(=O)Nc1cccc2c1N[C@@H](Cc1ccc(O)cc1)C(=O)N(CC(=O)N[C@@H](Cc1c[nH]cn1)C(=O)N1CCC[C@H]1C(=O)N[C@@H](Cc1ccccc1)C(=O)O)C2
- Activity (NG108-15): 9.88%

- Activity (Counts/minute) [2]: 68700
SMILES: Cc1cc(Cn2cnc3c2C[C@@H](C(=O)O)N(C(=O)C(c2ccccc2)c2ccccc2)C3)ccc1N(C)C

- Ki [1]: > 10 µM
SMILES: CC[C@H](C)[C@H](NC(=O)[C@H](Cc1ccc(O)cc1)NC(=O)[C@@H](NC(=O)[C@H](CCCN=C(N)N)NC(=O)[C@@H](N)CC(=O)O)C(C)C)C(=O)N[C@@H](Cc1ccc(N)cc1)C(=O)N1CCC[C@H]1C(=O)N[C@@H](Cc1ccccc1)C(=O)O (H-DRVYI[Phe(4-NH2)]PF-OH)

- Ki [1]: > 10 µM
SMILES: CC[C@@H](C)[C@@H](C(=O)N[C@@H](Cc1c[nH]cn1)C(=O)N1CCC[C@H]1C(=O)N[C@@H](Cc1ccccc1)C(=O)O)N1Cc2cccc(NC(=O)[C@@H](NC(=O)[C@H](CCCN=C(N)N)NC(=O)[C@@H](N)CC(=O)O)C(C)C)c2N[C@@H](Cc2ccc(O)cc2)C1=O

- Ki [1]: > 10 µM
SMILES: NC(N)=NCCC[C@H](NC(=O)[C@@H](N)CC(=O)O)C(=O)Nc1cccc2c1N[C@@H](Cc1ccc(O)cc1)C(=O)N(CC(=O)N[C@@H](Cc1c[nH]cn1)C(=O)N1CCC[C@H]1C(=O)N[C@@H](Cc1ccccc1)C(=O)O)C2
- Activity (NG108-15): 9.35%
